Data on 1 molecule can be found in ChEMBL document CHEMBL4038330, “Discovery of Potent Orally Active Protease-Activated Receptor 1 (PAR1) Antagonists Based on Andrographolide” (J Med Chem, 2017).

Data set [1] concerns Rattus norvegicus. Description: Toxicity in Wistar rat assessed as behavioral abnormalities at 5 mg/kg, po measured up to 24 hrs post dose. It is filed as organism-based. Conditions: in vivo; call rule not given here. Summed up: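 Male Wistar rats given 1 mg/kg iv or 5 mg/kg intragastrically. Behaviour observed for abnormalities over the 24 h sampling period.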
Data set [2] is described as follows: AUC (0 to infinity) in Wistar rat at 5 mg/kg, po measured up to 24 hrs post dose by HPLC-MS/MS analysis. The arrangement: dose 5 mg/kg, time infinity, route oral. In kind it is ADME, organism-based. To be noted: in vivo. Summed up: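 Male Wistar rats, n = 6 per group, dosed intragastrically at 5 mg/kg or intravenously at 1 mg/kg. Blood concentrations followed over 24 h. Parameters from non-compartmental analysis, reported as median ± SD.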

For data set [3], the system named is Cavia porcellus. Description: In vivo antagonist activity at PAR1 in guinea pig assessed as inhibition of thrombin-stimulated platelet aggregation at 30 mg/kg, po pretreated for 2 hrs followed by thrombin stimulation measured after 5 mins. In kind it is functional.
For data set [4], the system named is collagen-stimulated platelet aggregation. Description: Toxicity in guinea pig assessed as inhibition of collagen-stimulated platelet aggregation at 30 mg/kg, po pretreated for 2 hrs followed by collagen stimulation measured after 5 mins. It is filed as organism-based, Cavia porcellus. To be noted: in vivo.
Data set [5] addresses T1, Proteinase-activated receptor 1 (Homo sapiens, UniProt P25116).
T1 sequence (P25116 whole entry): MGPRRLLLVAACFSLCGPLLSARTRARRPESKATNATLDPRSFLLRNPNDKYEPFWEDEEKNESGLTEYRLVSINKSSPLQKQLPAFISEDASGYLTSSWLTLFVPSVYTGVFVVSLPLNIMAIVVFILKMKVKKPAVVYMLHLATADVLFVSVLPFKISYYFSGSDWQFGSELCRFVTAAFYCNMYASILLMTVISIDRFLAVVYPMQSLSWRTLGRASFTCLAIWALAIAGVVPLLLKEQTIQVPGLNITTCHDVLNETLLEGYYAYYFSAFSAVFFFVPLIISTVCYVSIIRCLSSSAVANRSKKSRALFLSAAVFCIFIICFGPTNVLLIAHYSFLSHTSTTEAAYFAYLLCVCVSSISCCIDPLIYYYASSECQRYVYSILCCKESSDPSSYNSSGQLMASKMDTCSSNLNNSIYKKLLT
Description: Antagonist activity at human PAR1 expressed in HEK293 cells co-expressing Galpha15 assessed as inhibition of haTRAP-induced calcium mobilization preincubated for 15 mins followed by haTRAP addition by calcium-4 dye based FLIPR assay. It is filed as functional, cell-based. A general note: Calcium flux is commonly read through the fluorescence of an indicator in the cells.

The subject of data set [6] is Rattus norvegicus. Description: VRT (0 to infinity) in Wistar rat at 5 mg/kg, po measured up to 24 hrs post dose by HPLC-MS/MS analysis. It is filed as ADME, organism-based. To be noted: in vivo.
The subject of data set [7] is collagen-stimulated platelet aggregation. Description: Toxicity in guinea pig assessed as inhibition of collagen-stimulated platelet aggregation at 10 mg/kg, po pretreated for 2 hrs followed by collagen stimulation measured after 5 mins. It is filed as organism-based, Cavia porcellus. Conditions: in vivo.
The test system of data set [8] is Platelet. Description: Effect on collagen-stimulated platelet aggregation in human platelet-rich plasma up to 10 uM preincubated for 20 mins followed by collagen stimulation measured after 5 mins by aggregometric analysis. It is filed as ADME, cell-based. The gist of the method: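 Human platelet-rich plasma stimulated with TRAP 15 µM, ADP 10 µM or collagen 5 µg/mL. ADP and collagen tests went up to 10 µM compound. Three separate experiments per agonist. Mean IC50 taken from IC50s of the independent experiments; values given as median ± SD.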

Data set [9] relates to Cavia porcellus. Description: In vivo antagonist activity at PAR1 in guinea pig assessed as inhibition of TRAP-stimulated platelet aggregation at 10 mg/kg, po pretreated for 2 hrs followed by TRAP stimulation measured after 5 mins. In kind it is functional.

As usually defined, the AUC(0-inf) is the area under the concentration-time curve extrapolated to infinity. In general, inhibition in vivo refers to the relative decrease from the control value, in per cent. For orientation: inhibition means the relative decrease from the control value, in per cent. As a reminder, the IC50 is the concentration at which inhibition is half-maximal. Regarding `CC1CC[C@@H]2C(C)(C)[C@H](O)CC[C@@]2(C)[C@@H]1/C=C/c1ccc(-c2cccc(F)c2)cn1` (single isomer, unassigned), the Activity result in data set [1] and in data set [8] was “Non-Toxic” each time. The AUC(0-inf) in data set [2] amounted to 1450 ng·h/mL. Also, the inhibition in vivo at 30 mg/kg in data set [3] stood at 99.8%. Moreover, the inhibition at 5 min in [4] stood at 6.8%; in [7], 5.5%. Also, the IC50 in data set [5] amounted to 1.1 µM. For the same molecule, the VRT in [6] came out at 25 ha2. Also, in [9], the inhibition in vivo at 10 mg/kg came to 87.6%.
